Compounds with a hit are over-represented: about 1.7% of the library has one in this group of screens.
DSG3 Ab inh: blocks pemphigus antibody binding to human desmoglein-3; P32926; actives 0.48% (n = 310,000); DSG3-coupled beads, scFv-anti-DSG3-GFP binding, flow cytometry; stronger effect = lower value; binding (percent of control), % at 10 µM;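 active = binding more than 3 SD below its plate's average and above zero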;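 also: hits lower antibody fragment binding to DSG3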
Efflux pump inh: inhibitors of Candida antifungal efflux pumps expressed in yeast; inhibition, % at 10 µM; actives 0.44% (n = 330,000); AID 485275; S. cerevisiae Candida pump triplex, Nile Red efflux;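 active = plate passing quality check with inhibition over a set limit, or well fluorescence over plate mean plus 4 SD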;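 also: Nile Red retained in pooled yeast measured as flow cytometry median fluorescence; higher means more Nile Red kept so more efflux inhibition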
Neddyl block: inhibitors of human cullin neddylation. TR-FRET cullin neddylation, biochemical. inhibition, % at 25 µM. actives 0.58% (n = 360,000). AID 651699; in the data active = inhibition above about 36%
Arrestin-AP2 inh: inhibitors of human beta-arrestin and AP2 interaction; FITC-arrestin peptide / GST-AP2 beads, flow cytometry; AP2 beta2 appendage carries R879A mutation; inhibition, % at 10 µM; actives 0.31% (n = 340,000); AID 504490;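 active = inhibition above a set limit, near 3 SD of compounds lacking own fluorescence, cut at about 54% in these data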
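Assay system: GST-AP2 R879A bound to glutathione beads, E. coli-expressed; Medium: PBS with 0.05% Tween 20 and 0.1% BSA; Also added: fluorescein-tagged arrestin peptide at 50 nM final; Timing: 12 min plus 1 h, RT; Measured by: flow cytometry, FL1 (488/535 nm); Evaluation: percent drop in bead-associated FITC signal.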
Yeast cmpd fluor: counter-screen for efflux pump inhibitors: compound fluorescence. actives 4% (n = 1,700). AID 588517. S. cerevisiae AD/pABC3, flow cytometry. fluorescence ratio to DMSO, % at 10 µM. shares compounds with Efflux pump inh;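 active = fluorescence ratio to DMSO above its plate's cutoff, the plate mean ratio plus 5 SD, cut at about 210% in these data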;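 also: unstained yeast with no Nile Red so the signal is compound autofluorescence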
Mdr1 pump inh: inhibitors of Candida albicans Mdr1 efflux pump | shares compounds with Efflux pump inh | inhibition, % at 10 µM | actives 1% (n = 1,700) | AID 588518 | S. cerevisiae AD/CaMDR1, Nile Red efflux, flow cytometry; in the data active = inhibition above about 26%;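 also: higher means more Nile Red retained so more efflux inhibition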
CaCdr2 efflux inh: Candida Cdr2 efflux pump inhibition; Nile Red retention ratio vs DMSO, % at 10 µM; S. cerevisiae AD/CaCDR2, Nile Red retention, flow cytometry; shares compounds with Efflux pump inh; actives 4% (n = 1,700); in the data active = Nile Red retention ratio vs DMSO above about 190%;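 also: higher ratio means more blocking of Cdr2 efflux of the dye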
Cdr1 pump inh: blocks the Candida albicans Cdr1 efflux pump in yeast. shares compounds with Efflux pump inh. S. cerevisiae AD/CaCDR1, Nile Red efflux, flow cytometry. inhibition, % at 10 µM. actives 1% (n = 1,700);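 active = inhibition above the screen-wide mean plus twice its standard deviation, cut at about 32% in these data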
Arr AP2 CP1: human beta-arrestin and AP2 interaction inhibition, cherry pick | AID 504908 | shares compounds with Arrestin-AP2 inh | inhibition, % at 10 µM | GST-AP2 beads, FITC arrestin peptide binding, flow cytometry; GST-fused beta2-adaptin appendage, R879A mutant | actives 2% (n = 1,300);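 active = inhibition above a set limit, roughly 3 SD of non-fluorescent compound noise, cut at about 38% in these data; inactive = inhibition at or below that limit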;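 also: loss of bead fluorescence from 50 nM FITC arrestin peptide bound to appendage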
Target sequence (P63010 whole entry, looked up, the tested form may be a part, one chain of several): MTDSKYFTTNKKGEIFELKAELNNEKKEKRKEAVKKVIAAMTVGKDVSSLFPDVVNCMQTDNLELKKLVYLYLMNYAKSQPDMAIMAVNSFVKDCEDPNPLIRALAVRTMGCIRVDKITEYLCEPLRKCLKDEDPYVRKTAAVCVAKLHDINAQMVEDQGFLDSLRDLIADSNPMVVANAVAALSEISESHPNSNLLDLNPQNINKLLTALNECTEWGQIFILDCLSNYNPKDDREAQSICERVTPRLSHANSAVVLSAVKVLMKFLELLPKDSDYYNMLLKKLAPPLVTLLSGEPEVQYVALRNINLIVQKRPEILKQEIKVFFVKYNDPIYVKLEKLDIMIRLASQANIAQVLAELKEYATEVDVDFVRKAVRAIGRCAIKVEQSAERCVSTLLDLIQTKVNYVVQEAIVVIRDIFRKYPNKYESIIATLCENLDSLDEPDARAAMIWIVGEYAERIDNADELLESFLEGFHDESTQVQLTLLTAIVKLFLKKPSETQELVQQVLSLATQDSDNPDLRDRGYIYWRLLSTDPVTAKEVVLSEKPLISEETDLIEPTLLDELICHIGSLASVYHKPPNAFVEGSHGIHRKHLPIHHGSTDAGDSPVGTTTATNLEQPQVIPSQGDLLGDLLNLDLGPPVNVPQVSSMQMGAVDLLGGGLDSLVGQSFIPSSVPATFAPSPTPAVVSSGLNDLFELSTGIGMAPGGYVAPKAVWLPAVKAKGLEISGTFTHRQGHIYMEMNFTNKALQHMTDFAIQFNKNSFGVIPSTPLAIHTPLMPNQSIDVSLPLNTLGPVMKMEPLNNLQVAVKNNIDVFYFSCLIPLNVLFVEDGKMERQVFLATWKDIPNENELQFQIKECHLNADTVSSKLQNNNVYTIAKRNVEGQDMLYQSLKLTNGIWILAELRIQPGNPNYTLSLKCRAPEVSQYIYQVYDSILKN
GST GSH counter: disrupts GST binding to glutathione beads, arrestin-AP2 artifact | shares compounds with Arrestin-AP2 inh | AID 588338 | actives 2% (n = 1,300) | GST-fluorescein binding to GSH beads, fluorescence, counter-screen | inhibition, % at 10 µM;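 active = inhibition above 50%, about 3 SD of the inhibition seen with non-fluorescent compounds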;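 also: fluorescein maleimide labelled GST captured on 4 micron glutathione beads; higher means more loss of bead fluorescence from quenching or blocked binding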
Large screens that a line does not name were inactive (follow-up assays come after a bar, where shown).

COc1cccc2cc(C(=O)CS(=O)(=O)c3ccc(C)cc3)c(=O)oc12	none
CN1/C(=C\C=C2/C(=O)Oc3ccccc3C2=O)C(C)(C)c2ccccc21	none (no result: DSG3 Ab inh, Neddyl block, Arrestin-AP2 inh)
NC1=NC[C@H](Cc2ccc(O)cc2)N1CCc1cccc(F)c1	none (no result: Arrestin-AP2 inh) | Yeast cmpd fluor inactive | Mdr1 pump inh inactive | CaCdr2 efflux inh inactive | Cdr1 pump inh inactive
CCN1/C(=C2/SC(=S)N(NC(C)=O)C2=O)Sc2ccccc21	Efflux pump inh 0.8 | Yeast cmpd fluor inactive | Mdr1 pump inh inactive | CaCdr2 efflux inh inactive | Cdr1 pump inh inactive
Cn1nc(C(=O)Nc2ccccc2)c2c1-c1ccccc1S(=O)(=O)C2	Arrestin-AP2 inh 58.4 | Arr AP2 CP1 inactive | GST GSH counter inactive
CC(C)COc1ccc(C(=O)Nc2ccc(NC(=O)c3ccco3)c(Cl)c2)cc1	none (not shown: Neddyl block)
O=C(NCCCCCCNC(=O)c1cncc(O)c1)c1cncc(O)c1	none
CCOc1c(Cl)cc(Cl)cc1CNCCNCCO	none
CCn1c(S(=O)(=O)O)nc2ccccc21	none
O=C(CSc1ccc(-c2ccccc2)nn1)NC1CCCCC1	Efflux pump inh 5.7, Arrestin-AP2 inh 63 | Yeast cmpd fluor inactive | Mdr1 pump inh inactive | CaCdr2 efflux inh inactive | Cdr1 pump inh inactive | Arr AP2 CP1 inactive | GST GSH counter inactive
O=C(NC1CCCCC1)N(Cc1cc2cc3c(cc2[nH]c1=O)OCCO3)CC1CCCO1 (centres undefined)	none | Arr AP2 CP1 inactive | GST GSH counter inactive
c1ccc(Nc2cccc(Nc3ccccc3)n2)cc1	Arrestin-AP2 inh 61 | Arr AP2 CP1 inactive | GST GSH counter inactive
O=C(CSc1nnc(-c2ccccc2)n1Cc1ccccc1)NNC(=O)c1ccccc1O	none
Cc1cc(/C=C\c2ccc3cc(N(C)C)ccc3[n+]2C)c(C)n1-c1ccccc1	Efflux pump inh 17 | Yeast cmpd fluor active | Mdr1 pump inh 38 | CaCdr2 efflux inh 270 | Cdr1 pump inh inactive
CCOC(=O)C1=C(COC(=O)CCCOc2ccccc2)NC(=O)NC1C (centres undefined)	none (no result: Efflux pump inh) | Arr AP2 CP1 inactive | GST GSH counter inactive
CN(CCc1ccccn1)C(=O)c1ccc(OC(F)(F)F)cc1	Efflux pump inh 0.8 | Yeast cmpd fluor inactive | Mdr1 pump inh inactive | CaCdr2 efflux inh inactive | Cdr1 pump inh inactive
CN(C)c1oc(COc2ccc(F)cc2)nc1C#N	Arrestin-AP2 inh 55 | Arr AP2 CP1 inactive | GST GSH counter inactive
O=C1CCCN1CCCNc1ncnc2c1cnn2-c1ccc(Cl)cc1	none
COc1ccc(-c2sc3cc(OC)ccc3c2-c2ccc(OCCN3CCOCC3)cc2)cc1	none | Yeast cmpd fluor inactive | Mdr1 pump inh inactive | CaCdr2 efflux inh inactive | Cdr1 pump inh inactive
CC(C)c1ccc(S(=O)(=O)N2CCC(C(=O)NCc3ccco3)CC2)cc1	none (no result: Efflux pump inh)
O=C1/C(=C\c2ccc(-c3ccccc3Cl)o2)SC(=S)N1CC1CCCO1 (centres undefined)	Efflux pump inh 0.5, Arrestin-AP2 inh 73 | Yeast cmpd fluor inactive | Mdr1 pump inh inactive | CaCdr2 efflux inh inactive | Cdr1 pump inh inactive | Arr AP2 CP1 42 | GST GSH counter inactive
COCC(=O)N(C)C[C@H]1N[C@@](C)(C(=O)OC)[C@H]2C(=O)N(Cc3ccccc3)C(=O)[C@@H]12	none
CCOC(=O)C1=C(COC(=O)CCOc2ccccc2C)NC(=O)NC1C (centres undefined)	none | Arr AP2 CP1 inactive | GST GSH counter inactive
N#C/C(=C\c1ccco1)c1nc2ccccc2s1	none | Yeast cmpd fluor inactive | Mdr1 pump inh inactive | CaCdr2 efflux inh inactive | Cdr1 pump inh inactive
CCN(CC)c1ccc(/C=C/C(=O)c2cccnc2)cc1	Efflux pump inh 69 | Yeast cmpd fluor inactive | Mdr1 pump inh inactive | CaCdr2 efflux inh inactive | Cdr1 pump inh inactive
COc1ccccc1N1CCN(C(=O)COc2cccc(C)c2C)CC1	Arrestin-AP2 inh 61.4 | Arr AP2 CP1 inactive | GST GSH counter inactive
Cn1cnc([N+](=O)[O-])c1Oc1cccc2ccccc12	Efflux pump inh 1.1 | Yeast cmpd fluor inactive | Mdr1 pump inh inactive | CaCdr2 efflux inh inactive | Cdr1 pump inh inactive
COc1ccc(C2=Nn3c(nnc3-c3ccccc3Cl)SC2)cc1OC1CCCC1	none
Cc1cc(NC(=O)Nc2ccc(Cl)c(Cl)c2)no1	none
CCC(C(=O)N1CCN(Cc2ccc3c(c2)OCO3)CC1)n1c(=O)[nH]c2ccccc2c1=O (centres undefined)	none
OCC1OC(n2nnc3ccccc32)C(O)C(O)C1O (centres undefined)	none (no result: DSG3 Ab inh)
Cc1ccc(NC(=O)c2cccc(NC3=NC4CS(=O)(=O)CC4S3)c2)cc1 (centres undefined)	none
CN(C)C(=O)c1ccc(NC(=O)c2ccc(-c3ccc(Cl)cc3)o2)cc1	Efflux pump inh 0.6 | Yeast cmpd fluor inactive | Mdr1 pump inh inactive | CaCdr2 efflux inh inactive | Cdr1 pump inh inactive
CC(C)Cc1nnc(NC(=O)CCC(=O)N2CCN(Cc3ccccc3)CC2)s1	none
Cc1ccc(/C=C/S(=O)(=O)NCC(=O)OCC(=O)Nc2c(F)cccc2F)cc1	none
COc1ccc(CC(=O)N2CCC(n3nccc3NC(=O)C3CCOC3)CC2)cc1 (centres undefined)	Arrestin-AP2 inh 63.8 (no result: DSG3 Ab inh) | Arr AP2 CP1 inactive | GST GSH counter inactive
Cc1ccc(NC(=S)N2CCN(S(=O)(=O)c3c(F)cccc3F)CC2)cc1C	none
Cc1cccc(OCC(=O)O/N=C(\N)c2ccncc2)c1	none
CCN1/C(=C/c2ccc3cc(C)ccc3[n+]2CC)Sc2ccc3sccc3c21	Efflux pump inh 3.6, Arrestin-AP2 inh 75 | Yeast cmpd fluor active | Mdr1 pump inh inactive | CaCdr2 efflux inh inactive | Cdr1 pump inh inactive | Arr AP2 CP1 43 | GST GSH counter 140
O=C(Oc1ccc(/C=N/NC(=O)c2ccccn2)cc1)c1ccc(Br)cc1	Efflux pump inh 7.2 | Yeast cmpd fluor inactive | Mdr1 pump inh inactive | CaCdr2 efflux inh inactive | Cdr1 pump inh inactive
COc1ccc2nc(C)cc(Sc3nc4ccccc4s3)c2c1	Efflux pump inh 1.0 | Yeast cmpd fluor inactive | Mdr1 pump inh inactive | CaCdr2 efflux inh inactive | Cdr1 pump inh inactive
CCSc1cnc(-c2ccccc2)n1CC	Efflux pump inh 0.5 | Yeast cmpd fluor inactive | Mdr1 pump inh inactive | CaCdr2 efflux inh inactive | Cdr1 pump inh inactive
